Experimental findings from ChEMBL document CHEMBL3098056, “Small molecule inhibitors of anthrax lethal factor toxin” (Bioorg Med Chem, 2014) are described below.

Bounds are passed on as bounds.

Assay [1] concerns the target Matrix metalloproteinase-9 (Homo sapiens, UniProt P14780). The assay is described as follows: Inhibition of human MMP-9 after 60 mins by FRET assay. Summed up:
(§1)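 MMP-1 (38 nM) or MMP-9 (13 nM) with 50 fluorogenic substrate in 50 mM MOPS pH 6.0 and 0.05% NP-40, 37 °C for 60 min (linear range 90 min). Stopped with acetic acid (0.5% final); emission at 440 nm, excitation at 340 nm.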

The target in assay [2] is T1, Lethal factor (Bacillus anthracis, UniProt P15917).
T1 sequence (P15917 whole entry): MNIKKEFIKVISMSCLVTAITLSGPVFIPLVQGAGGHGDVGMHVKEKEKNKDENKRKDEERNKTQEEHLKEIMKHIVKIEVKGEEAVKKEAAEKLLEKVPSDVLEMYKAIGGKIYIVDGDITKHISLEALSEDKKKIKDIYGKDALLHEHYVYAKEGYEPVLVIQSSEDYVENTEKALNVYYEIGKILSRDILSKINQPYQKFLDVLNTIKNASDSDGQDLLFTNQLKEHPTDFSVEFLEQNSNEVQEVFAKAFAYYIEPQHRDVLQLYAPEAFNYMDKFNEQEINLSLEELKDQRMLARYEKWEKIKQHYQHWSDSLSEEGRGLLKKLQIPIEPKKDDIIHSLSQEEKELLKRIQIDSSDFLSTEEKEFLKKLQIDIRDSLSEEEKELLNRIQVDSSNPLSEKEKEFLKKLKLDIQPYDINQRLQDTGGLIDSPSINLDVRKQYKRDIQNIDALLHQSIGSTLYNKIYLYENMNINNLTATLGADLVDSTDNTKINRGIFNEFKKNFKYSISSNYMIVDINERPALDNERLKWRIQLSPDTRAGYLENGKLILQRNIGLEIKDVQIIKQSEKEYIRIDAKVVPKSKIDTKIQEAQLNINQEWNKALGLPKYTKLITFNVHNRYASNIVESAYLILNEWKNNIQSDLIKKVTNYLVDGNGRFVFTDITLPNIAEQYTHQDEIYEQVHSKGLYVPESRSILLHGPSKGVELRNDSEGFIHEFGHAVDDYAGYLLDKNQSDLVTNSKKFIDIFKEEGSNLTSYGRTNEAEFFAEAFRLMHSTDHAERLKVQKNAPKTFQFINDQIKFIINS
The assay is described as follows: Non-competitive inhibition of Bacillus anthracis lethal factor using 25 uM MCA-KKVYPYPME[dnp]K amide as substrate after 30 mins by Eadie-Hofstee plot analysis.

The target in assay [3] is T1, Lethal factor. The assay is described as follows: Non-competitive inhibition of Bacillus anthracis lethal factor using 6.25 uM MCA-KKVYPYPME[dnp]K amide as substrate after 30 mins by Eadie-Hofstee plot analysis.
Assay [4] deals with T1, Lethal factor. In words: Non-competitive inhibition of Bacillus anthracis lethal factor using 100 uM MCA-KKVYPYPME[dnp]K amide as substrate after 30 mins by Eadie-Hofstee plot analysis.
The target in assay [5] is T1, Lethal factor. In words: Non-competitive inhibition of Bacillus anthracis lethal factor using 3.12 uM MCA-KKVYPYPME[dnp]K amide as substrate after 30 mins by Eadie-Hofstee plot analysis.
Assay [6] addresses T1, Lethal factor. The assay is described as follows: Non-competitive inhibition of Bacillus anthracis lethal factor using 50 uM MCA-KKVYPYPME[dnp]K amide as substrate after 30 mins by Eadie-Hofstee plot analysis.
In assay [7] the target is T1, Lethal factor. In words: Non-competitive inhibition of Bacillus anthracis lethal factor using 12.5 uM MCA-KKVYPYPME[dnp]K amide as substrate after 30 mins by Eadie-Hofstee plot analysis.
In assay [8] the target is T1, Lethal factor. In words: Non-competitive inhibition of Bacillus anthracis lethal factor assessed as MCA-KKVYPYPME[dnp]K amide cleavage after 30 mins by Eadie-Hofstee plot analysis.
The target of another assay is T2, Interstitial collagenase (Homo sapiens, UniProt P03956).
T2 sequence (P03956 whole entry): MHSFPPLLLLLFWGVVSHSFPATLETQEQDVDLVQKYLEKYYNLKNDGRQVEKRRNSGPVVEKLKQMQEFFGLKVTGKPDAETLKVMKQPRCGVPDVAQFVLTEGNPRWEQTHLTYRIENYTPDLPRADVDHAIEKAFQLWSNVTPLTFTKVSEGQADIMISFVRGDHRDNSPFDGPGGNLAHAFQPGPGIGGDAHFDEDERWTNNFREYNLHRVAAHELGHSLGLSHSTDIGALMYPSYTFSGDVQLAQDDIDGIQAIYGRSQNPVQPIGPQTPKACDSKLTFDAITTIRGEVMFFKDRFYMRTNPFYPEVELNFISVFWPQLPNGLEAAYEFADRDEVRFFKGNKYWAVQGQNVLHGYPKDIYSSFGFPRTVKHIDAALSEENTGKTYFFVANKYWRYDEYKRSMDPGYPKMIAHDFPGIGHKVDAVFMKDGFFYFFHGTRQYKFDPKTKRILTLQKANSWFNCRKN
The assay is described as follows: Inhibition of human MMP-1 after 60 mins by FRET assay. In a few lines:
as §1

Assay [9] concerns the target T1, Lethal factor. In words: Inhibition of Bacillus anthracis lethal factor assessed as MCA-KKVYPYPME[dnp]K amide cleavage after 30 mins by fluorescence plate reader analysis.
Assay [10] addresses Botulinum neurotoxin type A (Clostridium botulinum, UniProt P0DPI0). In words: Inhibition of Clostridium bolulinum BoNT/A assessed as cleavage of MOCAc-Lys-Lys-Val-Tyr-Pro-Tyr-Pro-Met-Glu-Lys(Dnp)-NH2 after 40 mins by FRET assay. In a few lines: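 BoNT/A light chain (2 nM) in a 96-well FRET format. Reactions were stopped with acetic acid to 0.5% and cleaved-substrate fluorescence read at 485 nm with excitation at 398 nm. The same format served for IC50 and mechanism kinetics.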

In assay [11] the target is T1, Lethal factor. In words: Inhibition of Bacillus anthracis lethal factor. Summed up: (§2)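 FRET-based assay: LF cleaves a SNAP-derived fluorogenic peptide, and cleavage is read as a change in fluorescence.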
Assay [12] concerns the target T1, Lethal factor.
Assay [13] concerns the target T1, Lethal factor. The assay is described as follows: Inhibition of Bacillus anthracis lethal factor by fluorescence assay. In a few lines:
as §2

Botulinum neurotoxin type A, sequence (P0DPI0 2-448 limits assumed): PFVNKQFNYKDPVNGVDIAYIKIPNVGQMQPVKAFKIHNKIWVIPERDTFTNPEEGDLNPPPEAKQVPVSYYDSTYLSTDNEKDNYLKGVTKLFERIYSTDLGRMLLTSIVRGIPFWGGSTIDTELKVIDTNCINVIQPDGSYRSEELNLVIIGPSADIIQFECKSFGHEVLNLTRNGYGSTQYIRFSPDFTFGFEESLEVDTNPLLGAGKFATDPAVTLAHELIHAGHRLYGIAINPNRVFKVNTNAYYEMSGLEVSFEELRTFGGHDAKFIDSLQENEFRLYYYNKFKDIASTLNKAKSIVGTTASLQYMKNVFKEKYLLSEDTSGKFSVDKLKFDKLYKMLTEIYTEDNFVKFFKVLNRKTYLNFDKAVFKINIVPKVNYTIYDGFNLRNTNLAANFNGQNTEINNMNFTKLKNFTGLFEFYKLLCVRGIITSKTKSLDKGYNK
Matrix metalloproteinase-9, sequence (P14780 whole entry): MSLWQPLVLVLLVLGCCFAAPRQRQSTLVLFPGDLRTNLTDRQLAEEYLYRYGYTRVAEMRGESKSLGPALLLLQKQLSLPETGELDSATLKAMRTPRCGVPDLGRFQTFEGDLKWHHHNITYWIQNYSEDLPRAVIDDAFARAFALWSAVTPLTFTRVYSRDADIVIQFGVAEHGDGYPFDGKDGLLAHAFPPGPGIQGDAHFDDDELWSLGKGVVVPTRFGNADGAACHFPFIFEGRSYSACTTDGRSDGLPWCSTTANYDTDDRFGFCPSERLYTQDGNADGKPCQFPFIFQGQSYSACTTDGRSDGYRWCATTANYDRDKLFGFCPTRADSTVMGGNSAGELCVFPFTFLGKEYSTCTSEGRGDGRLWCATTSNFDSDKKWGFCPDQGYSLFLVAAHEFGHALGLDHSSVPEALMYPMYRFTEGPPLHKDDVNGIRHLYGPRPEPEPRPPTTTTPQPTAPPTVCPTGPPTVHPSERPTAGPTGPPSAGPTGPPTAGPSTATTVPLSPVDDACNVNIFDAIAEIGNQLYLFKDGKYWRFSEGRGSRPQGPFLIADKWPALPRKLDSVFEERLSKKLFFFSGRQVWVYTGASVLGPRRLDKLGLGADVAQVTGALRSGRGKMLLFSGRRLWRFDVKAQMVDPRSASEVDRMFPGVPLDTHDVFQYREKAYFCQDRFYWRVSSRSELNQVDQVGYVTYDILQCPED

In general, IC50 refers to the concentration that gives 50% inhibition. The term Ki denotes a measure of affinity in units of concentration, obtained from inhibition or displacement. Regarding `Cc1cc(N)c2cc(NC(=O)c3ccc(-c4ccc5ncccc5c4)cc3)ccc2n1`, the concentration for half-maximal inhibition (IC50) in assay [1] worked out at 1.7 µM; on Lethal factor [2] it was 1220 nM; on Lethal factor [3], 1260 nM; on Lethal factor [4] it was 1100 nM; at Lethal factor [6], 1160 nM; at Lethal factor [7], 1250 nM. In addition, the results for the half-maximal inhibitory concentration (IC50) (on Interstitial collagenase; at Lethal factor [9]; in [10]) were greater than 100 µM, 1.6 µM and 38 µM, respectively. For the same molecule, the inhibition constant Ki at Lethal factor [5] turned out to be 1260 nM; at Lethal factor [8], 1140 nM.
As for `Cc1cc(=S)c(O)c(C(=S)NCc2ccc(-c3ccccc3)cc2)o1`, the IC50 at Lethal factor [11] amounted to 14 µM.
At Lethal factor [12], `Cc1cc(S(=O)(=O)N[C@@H](C(=O)NO)C2CCOCC2)ccc1F` showed a Ki of 24 nM.
In the case of `O=c1oc2c(O)c(O)ccc2c2c1CCC2`, on Lethal factor [13], the inhibition constant (Ki) is 570 nM.
`CNC(=O)[C@@H](CCc1ccccc1)NC(=O)[C@@H](CC(=O)NO)CC(C)C`: the half-inhibitory concentration (IC50) against Lethal factor [11] was determined as 7 µM.
As to `Cc1cc(N)c2cc(NC(=O)c3cccc(-c4ccc5ncccc5c4)c3)ccc2n1`, the IC50 in assay [1] was greater than 100 µM; at Interstitial collagenase it was greater than 100 µM; on Lethal factor [9], 4.6 µM; in [10], 26 µM.
As to `COc1ccccc1CCC(=O)Nc1ccc2nc(C)cc(N)c2c1`, the half-inhibitory concentration (IC50) was greater than 100 µM in assay [1]; 952 nM at Lethal factor [2]; 729 nM on Lethal factor [3]; 1220 nM on Lethal factor [4]; 1100 nM at Lethal factor [6]; 841 nM on Lethal factor [7]. The IC50 against Interstitial collagenase was greater than 100 µM; at Lethal factor [9], 3 µM; in [10], greater than 100 µM. The inhibition constant (Ki) amounted to 478 nM on Lethal factor [5] and 2880 nM on Lethal factor [8].
Take `Cc1cc(N)c2cc(NC(=O)c3ccc(-c4cncc5ccccc45)cc3)ccc2n1`: the IC50 was 9.4 µM in assay [1], greater than 100 µM on Interstitial collagenase, 13 µM on Lethal factor [9] and 65 µM in assay [10].
The matching figures for `Cc1cc(N)c2cc(NC(=O)c3ccc(Oc4ccccc4)cc3)ccc2n1`: greater than 100 µM, greater than 100 µM, 70 µM and greater than 100 µM.
Regarding `Cc1cc(N)c2cc(NC(=O)c3cccc(-c4cccc5cccnc45)c3)ccc2n1`, the 50% inhibitory concentration (IC50) was greater than 100 µM in assay [1], greater than 100 µM against Interstitial collagenase, 36 µM on Lethal factor [9] and 79 µM in assay [10].
Consider `COc1ncccc1CCC(=O)Nc1ccc2nc(C)cc(N)c2c1`, for which the IC50 is greater than 100 µM in assay [1], greater than 100 µM on Interstitial collagenase, 41 µM on Lethal factor [9] and greater than 100 µM in assay [10].
In turn, `O=C(N/N=C/c1cc([N+](=O)[O-])ccc1O)c1ccc(O)c(O)c1` registered a Ki on Lethal factor [11] of 1100 nM.
On to `Cc1cc(N)c2cc(NC(=O)c3cccc(-c4cncc5ccccc45)c3)ccc2n1`, for which the concentration for half-maximal inhibition (IC50) in assay [1] is 48 µM; at Interstitial collagenase it was 50 µM; at Lethal factor [9] it was 21 µM; in assay [10], greater than 100 µM.
Turning to `Cc1cc(N)c2cc(NC(=O)c3cccc(-c4cnc5ccccc5c4)c3)ccc2n1`, the IC50 in assay [1] was 16 µM; on Interstitial collagenase, greater than 100 µM; on Lethal factor [9], 5.7 µM; in assay [10], 45 µM.
On the same counts, the results for `Cc1cc(N)c2cc(NC(=O)Nc3ccc4nc(C)cc(N)c4c3)ccc2n1` [AMINOQUINURIDE] are 100 µM, 31 µM, 3.2 µM and 7.2 µM.
